Structures are written as SMILES. In brackets after ≈: the same amount, converted by molar mass.

The values below come from ChEMBL document CHEMBL1152967, “Scalarane-based sesterterpenoid RCE-protease inhibitors isolated from the Indonesian marine sponge Carteriospongia foliascens” (J Nat Prod, 2009).

In one assay the test system is LoVo. Put plainly: Cytotoxicity against human LoVo cells harboring mutated K-Ras after 3 days. Conditions: 72 h. Type of assay: functional, cell-based.
Another assay has as its target T1, CAAX prenyl protease 2 (Homo sapiens, UniProt Q9Y256).
T1 sequence (Q9Y256 whole entry): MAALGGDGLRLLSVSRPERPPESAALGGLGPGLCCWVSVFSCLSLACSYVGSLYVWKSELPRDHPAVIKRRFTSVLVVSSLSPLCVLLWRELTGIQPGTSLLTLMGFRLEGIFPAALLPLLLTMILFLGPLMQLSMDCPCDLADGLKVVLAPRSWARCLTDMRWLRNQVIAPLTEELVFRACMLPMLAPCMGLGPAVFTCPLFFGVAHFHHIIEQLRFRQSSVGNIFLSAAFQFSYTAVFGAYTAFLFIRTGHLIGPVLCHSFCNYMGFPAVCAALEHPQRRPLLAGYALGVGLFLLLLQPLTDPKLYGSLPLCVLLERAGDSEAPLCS
The assay is described as follows: Inhibition of human RCE1. In short, it runs like this: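 Substrate was a fluorescent-labeled peptide from the carboxy terminus of farnesylated K-Ras. Cleavage was analyzed by reversed-phase HPLC. IC50 is reported in µg/mL.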

Assay [1] in a line: Cytotoxicity against human MDA468 cells harboring mutated PTEN and p53 after 3 days. Type of assay: functional, cell-based. Conditions: MDA-MB-468, 72 h.
Another assay has as its system Caco-2. Put plainly: Cytotoxicity against human Caco-2 cells harboring wild type Ras after 3 days. Type of assay: functional, cell-based. Conditions: Caco-2, 72 h.
A further assay relates to PC-3. The assay is described as follows: Cytotoxicity against human PC3 cells harboring mutated PTEN and p53 after 3 days. Type of assay: functional, cell-based. Conditions: PC-3, 72 h.

One may read the IC50 as the concentration at which inhibition is half-maximal. As for `CCO[C@@H]1C[C@H]2[C@]3(C)CC[C@H]4[C@@](C)(CC)CCC[C@]4(C)[C@H]3C[C@H](OC(=O)CC(O)C(C)C)[C@]2(C)C2=C1C(C)(O)OC2=O` (stereo not given in full), the IC50 was 2.9 µg/mL (≈ 4.93 µM) in the assay on LoVo; 7.31 µM against CAAX prenyl protease 2; 4.4 µg/mL (≈ 7.47 µM) in assay [1]; 4.2 µg/mL (≈ 7.13 µM) in the assay on Caco-2; 3.2 µg/mL (≈ 5.43 µM) with PC-3.
On the same counts, the results for `CCC(O)CC(=O)O[C@H]1C[C@@H]2[C@@]3(C)CCC[C@](C)(CC)[C@@H]3CC[C@@]2(C)[C@@H]2C=CC3=C(C(=O)OC3(C)O)[C@@]12C` (stereo not given in full) are 3.4 µg/mL (≈ 6.43 µM), 17 µM, more than 10 µg/mL, 6.2 µg/mL (≈ 11.7 µM) and 3.7 µg/mL (≈ 7 µM).
On the same counts, the results for `CCC(O)CC(=O)O[C@H]1C[C@H]2[C@@](C)(CC[C@H]3[C@@](C)(CC)CCC[C@]23C)[C@@H]2C[C@@H](O)C(C(C)=O)=C[C@@]12C` (stereo not given in full) are more than 10 µg/mL, more than 199 µM, more than 10 µg/mL, more than 10 µg/mL and more than 10 µg/mL.
Consider `CC[C@@]1(C)CCC[C@]2(C)[C@H]3C[C@H](OC(=O)CC(O)C(C)C)[C@]4(C)C=C(C(C)=O)[C@H](O)C[C@H]4[C@]3(C)CC[C@@H]12` (stereo not given in full), for which the IC50 in the assay on LoVo was 7.6 µg/mL (≈ 14.7 µM); against CAAX prenyl protease 2, 73.5 µM; in assay [1], 9.5 µg/mL (≈ 18.4 µM); in the assay on Caco-2, 3.4 µg/mL (≈ 6.58 µM); with PC-3 it was 3.8 µg/mL (≈ 7.35 µM).
